Assays:
Format in all cases: functional
SNB-19 = test: Growth inhibition of human SNB-19 cells assessed as cell growth at 0.01 uM incubated for 48 hrs by sulforhodamine B assay relative to control; conditions: read-out: Activity
SNB-75 [1] = test: Growth inhibition of human SNB-75 cells assessed as cell growth at 0.01 uM incubated for 48 hrs by sulforhodamine B assay relative to control; conditions: read-out: Activity
UACC-62 [2] = test: Growth inhibition of human UACC-62 cells assessed as cell growth at 0.01 uM incubated for 48 hrs by sulforhodamine B assay relative to control; conditions: read-out: Activity
RXF 393 = test: Growth inhibition of human RXF 393 cells assessed as cell growth at 0.01 uM incubated for 48 hrs by sulforhodamine B assay relative to control; conditions: read-out: Activity
UO-31 = test: Growth inhibition of human UO-31 cells assessed as cell growth at 0.01 uM incubated for 48 hrs by sulforhodamine B assay relative to control; conditions: read-out: Activity
NCI-H460 [3] = test: Growth inhibition of human NCI-H460 cells assessed as cell growth at 0.1 uM incubated for 48 hrs by sulforhodamine B assay relative to control; conditions: read-out: Activity
COLO 205 [4] = test: Growth inhibition of human COLO 205 cells assessed as cell growth at 0.1 uM incubated for 48 hrs by sulforhodamine B assay relative to control; conditions: read-out: Activity
Method in brief: (§1)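 NCI Developmental Therapeutics Program NCI60 panel. Compounds that were active in the 10 µM one-dose screen went on to dose–response testing. Growth at each concentration is expressed relative to untreated control (100%). GI50 (concentration giving 50% of maximal inhibition of proliferation) and TGI (concentration giving total growth inhibition) were derived from the curves.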

HCC 2998 = test: Growth inhibition of human HCC 2998 cells assessed as cell growth at 0.1 uM incubated for 48 hrs by sulforhodamine B assay relative to control; conditions: read-out: Activity; method in brief: as §1
KM12 = test: Growth inhibition of human KM12 cells assessed as cell growth at 0.1 uM incubated for 48 hrs by sulforhodamine B assay relative to control; conditions: read-out: Activity
SF-295 [5] = test: Growth inhibition of human SF-295 cells assessed as cell growth at 0.1 uM incubated for 48 hrs by sulforhodamine B assay relative to control; conditions: read-out: Activity
SF-539 [6] = test: Growth inhibition of human SF-539 cells assessed as cell growth at 0.1 uM incubated for 48 hrs by sulforhodamine B assay relative to control; conditions: read-out: Activity
SK-MEL-28 = test: Growth inhibition of human SK-MEL-28 cells assessed as cell growth at 0.1 uM incubated for 48 hrs by sulforhodamine B assay relative to control; conditions: read-out: Activity
UACC-62 [7] = test: Growth inhibition of human UACC-62 cells assessed as cell growth at 0.1 uM incubated for 48 hrs by sulforhodamine B assay relative to control; conditions: read-out: Activity
OVCAR-3 = test: Growth inhibition of human OVCAR-3 cells assessed as cell growth at 0.1 uM incubated for 48 hrs by sulforhodamine B assay relative to control; conditions: read-out: Activity
NCI-H322M [8] = test: Growth inhibition of human NCI-H322M cells assessed as cell growth at 1 uM incubated for 48 hrs by sulforhodamine B assay relative to control; conditions: read-out: Activity
NCI-H460 [9] = test: Growth inhibition of human NCI-H460 cells assessed as cell growth at 1 uM incubated for 48 hrs by sulforhodamine B assay relative to control; conditions: read-out: Activity
HCT-116 = test: Growth inhibition of human HCT-116 cells assessed as cell growth at 1 uM incubated for 48 hrs by sulforhodamine B assay relative to control; conditions: read-out: Activity
SNB-75 [10] = test: Growth inhibition of human SNB-75 cells assessed as cell growth at 1 uM incubated for 48 hrs by sulforhodamine B assay relative to control; conditions: read-out: Activity
U-251 = test: Growth inhibition of human U-251 cells assessed as cell growth at 1 uM incubated for 48 hrs by sulforhodamine B assay relative to control; conditions: read-out: Activity
MDA-MB-435 = test: Growth inhibition of human MDA-MB-435 cells assessed as cell growth at 1 uM incubated for 48 hrs by sulforhodamine B assay relative to control; conditions: read-out: Activity
786-0 = test: Growth inhibition of human 786-0 cells assessed as cell growth at 1 uM incubated for 48 hrs by sulforhodamine B assay relative to control; conditions: read-out: Activity; method in brief: as §1
MDA-MB-231 = test: Growth inhibition of human MDA-MB-231 cells assessed as cell growth at 1 uM incubated for 48 hrs by sulforhodamine B assay relative to control; conditions: read-out: Activity
COLO 205 [11] = test: Growth inhibition of human COLO 205 cells assessed as cell growth at 100 uM incubated for 48 hrs by sulforhodamine B assay relative to control; conditions: read-out: Activity; method in brief: as §1
SF-539 [12] = test: Growth inhibition of human SF-539 cells assessed as cell growth at 100 uM incubated for 48 hrs by sulforhodamine B assay relative to control; conditions: read-out: Activity
M14 = test: Growth inhibition of human M14 cells assessed as cell growth at 100 uM incubated for 48 hrs by sulforhodamine B assay relative to control; conditions: read-out: Activity
DU-145 = test: Growth inhibition of human DU-145 cells assessed as cell growth at 100 uM incubated for 48 hrs by sulforhodamine B assay relative to control; conditions: read-out: Activity; method in brief: as §1
SR = test: Growth inhibition of human SR cells incubated for 48 hrs by sulforhodamine B assay
Method in brief: (§2)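 NCI DTP 60-line human tumour panel. Dose-response curves were run only for ligands active in the initial 10 µM screen. GI50 (concentration giving 50% of maximal inhibition of proliferation) and TGI (concentration giving total growth inhibition) were derived from these curves.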

A549 = test: Growth inhibition of human A549/ATCC cells incubated for 48 hrs by sulforhodamine B assay; conditions: for CC50: read-out: LC50 (the source's name); method in brief: as §1
NCI-H226 = test: Growth inhibition of human NCI-H226 cells incubated for 48 hrs by sulforhodamine B assay; conditions: for CC50: read-out: LC50 (the source's name)
Method in brief: (§3)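 NCI60 panel at the NCI Developmental Therapeutics Program. Only compounds active in the 10 µM screen went to dose-response testing. GI50, the concentration giving 50% of maximal inhibition of proliferation, and TGI, the concentration giving total growth inhibition, were derived from the dose-response curves.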

NCI-H322M [13] = test: Growth inhibition of human NCI-H322M cells incubated for 48 hrs by sulforhodamine B assay; conditions: for CC50: read-out: LC50 (the source's name); method in brief: as §3
SF-295 [14] = test: Growth inhibition of human SF-295 cells incubated for 48 hrs by sulforhodamine B assay; method in brief: as §2
SNB-75 [15] = test: Growth inhibition of human SNB-75 cells incubated for 48 hrs by sulforhodamine B assay; method in brief: as §2
UACC-62 [16] = test: Growth inhibition of human UACC-62 cells incubated for 48 hrs by sulforhodamine B assay; method in brief: as §2
OVCAR-5 = test: Growth inhibition of human OVCAR-5 cells incubated for 48 hrs by sulforhodamine B assay; conditions: for CC50: read-out: LC50 (the source's name); method in brief: as §2
TK-10 = test: Growth inhibition of human TK-10 cells incubated for 48 hrs by sulforhodamine B assay; conditions: for CC50: read-out: LC50 (the source's name); method in brief: as §2

`COc1cccc(NC(=O)c2sc3nc4c(cc3c2N)CN(Cc2ccccc2)CC4)c1` gave a growth at 0.01 µM (SNB-19) of 98%, a growth at 0.01 µM (SNB-75 [1]) of 88% and a growth at 0.01 µM (UACC-62 [2]) of 94%. It also gave a growth at 0.01 µM (RXF 393) of 97%, a growth at 0.01 µM (UO-31) of 92% and a growth at 0.1 µM (NCI-H460 [3]) of 101%. The growth at 0.1 µM (COLO 205 [4]) was 98%, the growth at 0.1 µM (HCC 2998) was 98% and the growth at 0.1 µM (KM12) was 98%. For the same compound, the growth at 0.1 µM (SF-295 [5]) was 90%, the growth at 0.1 µM (SF-539 [6]) was 92% and the growth at 0.1 µM (SK-MEL-28) was 99%. The growth at 0.1 µM (UACC-62 [7]) was 89%, the growth at 0.1 µM (OVCAR-3) was 103% and the growth at 1 µM (NCI-H322M [8]) was 83%. The growth at 1 µM (NCI-H460 [9]) was 92%, the growth at 1 µM (HCT-116) was 59% and the growth at 1 µM (SNB-75 [10]) was 77%. For the same compound, the growth at 1 µM (U-251) was 72%, the growth at 1 µM (MDA-MB-435) was 4% and the growth at 1 µM (786-0) was 85%. The growth at 1 µM (MDA-MB-231) was 78%, the growth at 100 µM (COLO 205 [11]) was -16% and the growth at 100 µM (SF-539 [12]) was -75%. For the same compound, the growth at 100 µM (M14) was -4%, the growth at 100 µM (DU-145) was -61% and the GI50 (SR) was 0.453 µM. The LC50 (SR) was > 100 µM, the TGI (SR) was 47.7 µM and the GI50 (A549) was 3.79 µM. The TGI (A549) was 53.8 µM, the CC50 (A549) was > 100 µM and the GI50 (NCI-H226) was 6.03 µM. The TGI (NCI-H226) was 38.3 µM, the CC50 (NCI-H226) was > 100 µM and the GI50 (NCI-H322M [13]) was 25.2 µM. For the same compound, the TGI (NCI-H322M [13]) was > 100 µM, the CC50 (NCI-H322M [13]) was > 100 µM and the GI50 (SF-295 [14]) was 3.05 µM. It also gave an LC50 (concentration killing 50% of cells) (SF-295 [14]) of 94.3 µM, a TGI (SF-295 [14]) of 19.4 µM and a GI50 (SNB-75 [15]) of 1.73 µM. It also gave an LC50 (SNB-75 [15]) of 33.7 µM, a TGI (SNB-75 [15]) of 4.71 µM and a GI50 (UACC-62 [16]) of 1.92 µM. For the same compound, the LC50 (UACC-62 [16]) was > 100 µM, the TGI (UACC-62 [16]) was 29.8 µM and the GI50 (OVCAR-5) was 36.9 µM. The TGI (OVCAR-5) was > 100 µM, the CC50 (OVCAR-5) was > 100 µM and the GI50 (TK-10) was 4.82 µM. The TGI (TK-10) was 21.6 µM and the CC50 (TK-10) was 86.8 µM.
`Cc1cccc(NC(=O)c2sc3nc4c(cc3c2N)C(=O)CCC4)c1` showed a growth at 0.01 µM (SNB-19) of 94%, a growth at 0.01 µM (SNB-75 [1]) of 80% and a growth at 0.01 µM (UACC-62 [2]) of 94%. It also gave a growth at 0.01 µM (RXF 393) of 97%, a growth at 0.01 µM (UO-31) of 88% and a growth at 0.1 µM (NCI-H460 [3]) of 83%. It also gave a growth at 0.1 µM (COLO 205 [4]) of 78%, a growth at 0.1 µM (HCC 2998) of 80% and a growth at 0.1 µM (KM12) of 65%. For the same compound, the growth at 0.1 µM (SF-295 [5]) was 60%, the growth at 0.1 µM (SF-539 [6]) was 75% and the growth at 0.1 µM (SK-MEL-28) was 66%. For the same compound, the growth at 0.1 µM (UACC-62 [7]) was 72%, the growth at 0.1 µM (OVCAR-3) was 81% and the growth at 1 µM (NCI-H322M [8]) was 48%. It also gave a growth at 1 µM (NCI-H460 [9]) of 8%, a growth at 1 µM (HCT-116) of 28% and a growth at 1 µM (SNB-75 [10]) of 6%. It also gave a growth at 1 µM (U-251) of 17%, a growth at 1 µM (MDA-MB-435) of -61% and a growth at 1 µM (786-0) of 30%. The growth at 1 µM (MDA-MB-231) was 40%, the growth at 100 µM (COLO 205 [11]) was -8% and the growth at 100 µM (SF-539 [12]) was -25%. The growth at 100 µM (M14) was -48%, the growth at 100 µM (DU-145) was -34% and the GI50 (A549) was 0.3 µM. The TGI (A549) was > 100 µM, the CC50 (A549) was > 100 µM and the GI50 (NCI-H226) was 1.09 µM. For the same compound, the TGI (NCI-H226) was > 100 µM, the CC50 (NCI-H226) was > 100 µM and the TGI (NCI-H322M [13]) was > 100 µM. The CC50 (NCI-H322M [13]) was > 100 µM, the GI50 (SF-295 [14]) was 0.175 µM and the LC50 (concentration killing 50% of cells) (SF-295 [14]) was > 100 µM. The TGI (SF-295 [14]) was ≥ 100 µM, the GI50 (SNB-75 [15]) was 0.23 µM and the LC50 (SNB-75 [15]) was > 100 µM. For the same compound, the TGI (SNB-75 [15]) was ≥ 100 µM, the GI50 (UACC-62 [16]) was 0.333 µM and the LC50 (UACC-62 [16]) was > 100 µM. For the same compound, the TGI (UACC-62 [16]) was ≥ 100 µM, the TGI (OVCAR-5) was ≥ 100 µM and the CC50 (OVCAR-5) was > 100 µM. For the same compound, the GI50 (TK-10) was > 100 µM, the TGI (TK-10) was ≥ 100 µM and the CC50 (TK-10) was > 100 µM.

Source: ChEMBL document CHEMBL4715736, “Identification of anticancer agents based on the thieno[2,3-b]pyridine and 1H-pyrazole molecular scaffolds” (2016)
